Tests used:
Format in all cases: functional
[1] = tested on: Vesicular stomatitis virus; assay: Evaluation for serum interferon response from a single 800 mg/kg intraperitoneal administration in vesicular stomatitis virus on […] cells.
Method in brief: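 Mice got a single ip 800 mg/kg dose. Blood was drawn 3, 6, 8 and 12 h later from five mice per group and pooled. Interferon titer was measured by plaque reduction with vesicular stomatitis virus on L929 cells. Titer is the reciprocal serum dilution cutting plaques by 50% versus untreated cultures. Peak response within 24 h was banded: ≥2000, ~500-1000, ~50-500, ~10-50 U/mL.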

Semliki Forest virus [2] = assay: Antiviral activity against Forest virus (SFV)
Method in brief: (§1)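 ICR or CD-1 mice of both sexes got one drug dose by the route in the line (ip, po or sc). The drug was a suspension in 0.9% NaCl or in a CMC/polysorbate 80/benzyl alcohol/NaCl vehicle. […] Deaths were recorded daily for 6 days, 24 mice/group. ED50 is the minimal dose protecting 50% of mice, by probit analysis.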

Semliki Forest virus [3] = assay: Effective dose administered perorally againist Forest virus infected mice; conditions: po; method in brief: as §1
Human alphaherpesvirus 1 = assay: Intraperitoneal administration against herpes simplex virus type-1 (HSV-1) infected mice
Method in brief: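 ICR or CD-1 mice got drug ip in saline as the total daily dose (mg/kg/day). It was split into doses at -40, -28, -20, -3 and +3 h relative to ip inoculation with 5.6×10^4 pfu HSV-1. Mice were followed for 22 days, 15/group. Protection index = (control mortality − treated mortality)/control mortality; >0.25 counted active. Only the lowest protective dose is recorded.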

Semliki Forest virus [4] = assay: Effective dose administered subcutaneously againist Forest virus infected mice; conditions: sc; method in brief: as §1

Question: How did the IFN [1] turn out when `COc1ccccc1-c1nc(N)nc(O)c1Cl` was run?
Answer: Its IFN is 50 units/mL.

Question: What about the ED50 (Semliki Forest virus [2]) of the same compound?
Answer: Its ED50 is 20 mg/kg.

Question: What about the ED50 (Semliki Forest virus [3]) of the same compound?
Answer: Its ED50 is over 400 mg/kg.

Question: What about the Protection index (Human alphaherpesvirus 1) of the same compound?
Answer: Its Protection index is 0.53.

Question: Which ED50 (Semliki Forest virus [2]) does the source give for `Nc1nc(O)c(Br)c(-c2ccc(Cl)c(Cl)c2)n1` here?
Answer: Its ED50 is 215 mg/kg.

Question: And the ED50 (Semliki Forest virus [3])?
Answer: Its ED50 is over 400 mg/kg.

Question: What about the ED50 (Semliki Forest virus [4]) of the same compound?
Answer: The ED50 was over 400 mg/kg.

Question: And the Protection index (Human alphaherpesvirus 1)?
Answer: Its Protection index is 0.29.

Question: Which results are given for `Nc1nc(O)c(I)c(-c2ccncc2)n1`?
Answer: ED50 (Semliki Forest virus [2]): 365 mg/kg; ED50 (Semliki Forest virus [3]): > 400 mg/kg; ED50 (Semliki Forest virus [4]): > 400 mg/kg

Question: Which results are given for `Nc1nc(O)c(Cl)c(-c2ccc(Cl)c(Cl)c2)n1`?
Answer: ED50 (Semliki Forest virus [2]): 225 mg/kg; ED50 (Semliki Forest virus [3]): > 400 mg/kg; ED50 (Semliki Forest virus [4]): > 400 mg/kg; Protection index (Human alphaherpesvirus 1): 0

Question: For `Nc1nc(O)c(I)c(-c2cccc(F)c2F)n1`, which IFN [1] is on record?
Answer: The IFN was “>=2000 ml”.

Question: And the ED50 (Semliki Forest virus [2])?
Answer: The ED50 was over 400 mg/kg.

Question: What about the ED50 (Semliki Forest virus [3]) of the same compound?
Answer: Its ED50 is 365 mg/kg.

Question: What about the Protection index (Human alphaherpesvirus 1) of the same compound?
Answer: The Protection index was 0.34.

Question: With `CCOCCOc1cccc(-c2nc(N)nc(O)c2I)c1` as the compound, how does the Protection index (Human alphaherpesvirus 1) read?
Answer: The Protection index was 0.21.

Question: For `Cc1ccccc1-c1nc(N)nc(O)c1I`, which ED50 (Semliki Forest virus [2]) is on record?
Answer: Its ED50 is 175 mg/kg.

Question: What about the ED50 (Semliki Forest virus [3]) of the same compound?
Answer: The ED50 was over 400 mg/kg.

Question: What about the ED50 (Semliki Forest virus [4]) of the same compound?
Answer: Its ED50 is 205 mg/kg.

Question: What about the Protection index (Human alphaherpesvirus 1) of the same compound?
Answer: Its Protection index is 0.13.

Question: How did the ED50 (Semliki Forest virus [2]) turn out when `Nc1nc(O)c(Br)c(-c2cccc(I)c2)n1` was run?
Answer: The ED50 was 355 mg/kg.

Question: And the ED50 (Semliki Forest virus [3])?
Answer: The ED50 was 170 mg/kg.

Question: What about the ED50 (Semliki Forest virus [4]) of the same compound?
Answer: Its ED50 is over 400 mg/kg.

Question: Which results are given for `Nc1nc(O)c(Br)c(-c2cc(F)cc(F)c2)n1`?
Answer: IFN [1]: 50 units/mL; ED50 (Semliki Forest virus [2]): 150 mg/kg; Protection index (Human alphaherpesvirus 1): 0

Question: For `CCOc1cccc(-c2nc(N)nc(O)c2I)c1`, which Protection index (Human alphaherpesvirus 1) is on record?
Answer: The Protection index was 0.

Question: For `Nc1nc(O)c(Cl)c(-c2ccccc2Cl)n1`, which IFN [1] is on record?
Answer: Its IFN is 50 units/mL.

Question: And the ED50 (Semliki Forest virus [2])?
Answer: The ED50 was 300 mg/kg.

Question: `Nc1nc(O)c(Br)c(-c2ccoc2)n1` was tested. Which ED50 (Semliki Forest virus [2]) did it give?
Answer: Its ED50 is over 400 mg/kg.

Question: With `Nc1nc(O)c(I)c(-c2c(F)cccc2F)n1` as the compound, how does the ED50 (Semliki Forest virus [2]) read?
Answer: Its ED50 is 285 mg/kg.

Question: With `CCOCCOc1cccc(-c2nc(N)nc(O)c2Br)c1` as the compound, how does the Protection index (Human alphaherpesvirus 1) read?
Answer: Its Protection index is 0.55.

Question: `COc1cc(OC)cc(-c2nc(N)nc(O)c2I)c1` was tested. Which ED50 (Semliki Forest virus [2]) did it give?
Answer: Its ED50 is 55 mg/kg.

Question: `COc1cc(OC)cc(-c2nc(N)nc(O)c2Br)c1` was tested. Which ED50 (Semliki Forest virus [2]) did it give?
Answer: Its ED50 is 15 mg/kg.

Question: Which ED50 (Semliki Forest virus [2]) does the source give for `Nc1nc(O)c(Cl)c(-c2ccc(F)cc2)n1` here?
Answer: Its ED50 is 300 mg/kg.

Question: What about the ED50 (Semliki Forest virus [3]) of the same compound?
Answer: Its ED50 is over 400 mg/kg.

Question: What about the ED50 (Semliki Forest virus [4]) of the same compound?
Answer: The ED50 was 355 mg/kg.

Question: And the Protection index (Human alphaherpesvirus 1)?
Answer: Its Protection index is 0.85.

Question: Which results are given for `Nc1nc(O)c(Br)c(-c2cccc([N+](=O)[O-])c2)n1`?
Answer: ED50 (Semliki Forest virus [2]): 140 mg/kg; ED50 (Semliki Forest virus [3]): > 400 mg/kg; ED50 (Semliki Forest virus [4]): > 400 mg/kg; Protection index (Human alphaherpesvirus 1): 0.53

Question: How did the ED50 (Semliki Forest virus [2]) turn out when `Nc1nc(O)c(I)c(-c2ccc(OCc3ccccc3)cc2)n1` was run?
Answer: Its ED50 is over 400 mg/kg.

Question: Which Protection index (Human alphaherpesvirus 1) does the source give for `Nc1nc(O)c(Cl)c(-c2cccc(O)c2)n1` here?
Answer: The Protection index was 0.5.

Question: Which results are given for `Nc1nc(O)c(Br)c(-c2cnccn2)n1`?
Answer: ED50 (Semliki Forest virus [2]): 65 mg/kg; ED50 (Semliki Forest virus [3]): > 400 mg/kg; ED50 (Semliki Forest virus [4]): 365 mg/kg

Question: How did the IFN [1] turn out when `Nc1nc(O)c(I)c(-c2cccc(I)c2)n1` was run?
Answer: The IFN was 50 units/mL.

Question: What about the ED50 (Semliki Forest virus [2]) of the same compound?
Answer: Its ED50 is 125 mg/kg.

Question: And the Protection index (Human alphaherpesvirus 1)?
Answer: Its Protection index is 0.53.

Question: `Nc1nc(O)c(Cl)c(-c2cc(F)cc(F)c2)n1` was tested. Which IFN [1] did it give?
Answer: Its IFN is 50 units/mL.

Question: What about the ED50 (Semliki Forest virus [2]) of the same compound?
Answer: Its ED50 is 185 mg/kg.

Question: And the ED50 (Semliki Forest virus [3])?
Answer: The ED50 was over 400 mg/kg.

Question: And the Protection index (Human alphaherpesvirus 1)?
Answer: The Protection index was 0.5.

Question: How did the Protection index (Human alphaherpesvirus 1) turn out when `CCOc1cccc(-c2nc(N)nc(O)c2Cl)c1` was run?
Answer: The Protection index was 0.13.

Question: Which results are given for `Cc1ccccc1-c1nc(N)nc(O)c1Br`?
Answer: ED50 (Semliki Forest virus [2]): 60 mg/kg; ED50 (Semliki Forest virus [3]): > 400 mg/kg; ED50 (Semliki Forest virus [4]): > 400 mg/kg; Protection index (Human alphaherpesvirus 1): 0.2

Question: How did the IFN [1] turn out when `Nc1nc(O)c(Br)c(-c2cc(F)ccc2F)n1` was run?
Answer: The IFN was “>=2000 ml”.

Question: And the ED50 (Semliki Forest virus [2])?
Answer: The ED50 was 165 mg/kg.

Question: What about the ED50 (Semliki Forest virus [3]) of the same compound?
Answer: The ED50 was over 400 mg/kg.

Question: What about the Protection index (Human alphaherpesvirus 1) of the same compound?
Answer: Its Protection index is 0.

Question: Which Protection index (Human alphaherpesvirus 1) does the source give for `CCOc1cccc(-c2nc(N)nc(O)c2Br)c1` here?
Answer: Its Protection index is 0.4.

Question: For `Nc1nc(O)c(Cl)c(-c2ccccc2O)n1`, which Protection index (Human alphaherpesvirus 1) is on record?
Answer: Its Protection index is 0.61.

Question: Which results are given for `Nc1nc(=O)c(Br)c(-c2ccccc2)[nH]1` [BROPIRIMINE]?
Answer: ED50 (Semliki Forest virus [2]): 100 mg/kg; ED50 (Semliki Forest virus [3]): 100 mg/kg; ED50 (Semliki Forest virus [4]): 50 mg/kg; Protection index (Human alphaherpesvirus 1): 0.6

Question: Which results are given for `Nc1nc(O)c(I)c(-c2ccccc2Cl)n1`?
Answer: ED50 (Semliki Forest virus [2]): 90 mg/kg; Protection index (Human alphaherpesvirus 1): 0.13

Question: With `Nc1nc(O)c(Cl)c(-c2ccco2)n1` as the compound, how does the ED50 (Semliki Forest virus [2]) read?
Answer: Its ED50 is 120 mg/kg.

Question: How did the ED50 (Semliki Forest virus [2]) turn out when `Nc1nc(O)c(I)c(-c2ccc(C(=O)O)cc2)n1` was run?
Answer: Its ED50 is 380 mg/kg.

Question: For `Nc1nc(O)c(Cl)c(-c2cccc3ccccc23)n1`, which ED50 (Semliki Forest virus [2]) is on record?
Answer: The ED50 was 80 mg/kg.

Question: What about the ED50 (Semliki Forest virus [3]) of the same compound?
Answer: Its ED50 is over 400 mg/kg.

Question: What about the ED50 (Semliki Forest virus [4]) of the same compound?
Answer: The ED50 was over 400 mg/kg.

Question: What about the Protection index (Human alphaherpesvirus 1) of the same compound?
Answer: The Protection index was 0.54.

Question: `Nc1nc(O)c(Br)c(-c2ccccc2Cl)n1` was tested. Which ED50 (Semliki Forest virus [2]) did it give?
Answer: The ED50 was 285 mg/kg.

Question: How did the ED50 (Semliki Forest virus [2]) turn out when `COc1cc(OC)cc(-c2nc(N)nc(O)c2Cl)c1` was run?
Answer: Its ED50 is 90 mg/kg.

Question: `Nc1nc(O)c(Br)c(-c2cccnc2)n1` was tested. Which ED50 (Semliki Forest virus [2]) did it give?
Answer: Its ED50 is 75 mg/kg.

Question: What about the ED50 (Semliki Forest virus [3]) of the same compound?
Answer: The ED50 was over 400 mg/kg.

Question: What about the ED50 (Semliki Forest virus [4]) of the same compound?
Answer: Its ED50 is over 400 mg/kg.

Question: And the Protection index (Human alphaherpesvirus 1)?
Answer: Its Protection index is 0.45.
